Source: ChEMBL document CHEMBL3352599, “Radiosynthesis and biological evaluation of a novel enoyl-ACP reductase inhibitor for Staphylococcus aureus” (Eur J Med Chem, 2014)
Converted amounts (≈) assume the structure as drawn.

Key:
Mus musculus [1] = test: Volume of distribution at steady state in Swiss Webster mouse at 10 mg/kg, iv by LC/MS/MS analysis; type: ADME, organism-based; parameters: dose 10 mg/kg, route intravenous; conditions: in vivo
How it was run: (§1)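 Healthy Swiss Webster mice received a single dose, either 10 mg/kg iv or 40 mg/kg sc. Blood was drawn at 5, 15 and 30 min and 1, 2, 4, 7 and 24 h (n = 3). Each mouse gave two consecutive samples, retro-orbital then cardiac puncture, into EDTA. Plasma was deproteinized with acetonitrile and analysed by LC-MS/MS. Parameters came from noncompartmental analysis. sc bioavailability was calculated after dose normalization.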

[2] = Ratio of AUC for Swiss Webster mouse at 10 mg/kg, iv to MIC for methicillin-resistant Staphylococcus aureus BAA1762
How it was run: (§2)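 Healthy Swiss Webster mice were given a single dose, iv at 10 mg/kg or sc at 40 mg/kg. Blood was taken at 5, 15 and 30 min and 1, 2, 4, 7 and 24 h (n = 3), with EDTA as anticoagulant. Plasma was protein-precipitated with acetonitrile and analysed by LC-MS/MS. AUC0-∞ (h*μg/mL) came from noncompartmental analysis and was divided by MIC (μg/mL).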

[3] = Half life in Swiss Webster mouse at 40 mg/kg, sc by LC/MS/MS analysis; type: ADME, organism-based; parameters: dose 40 mg/kg, route subcutaneous; conditions: in vivo; how it was run: as §1
Staphylococcus aureus [4] = test: Antibacterial activity against Staphylococcus aureus; type: functional
Staphylococcus aureus [5] = test: Antibacterial activity against methicillin-resistant Staphylococcus aureus BAA1762 infected in Swiss Webster systemic infection model assessed as survival rate at 100 mg/kg, sc administered 1 hr post infection on day 0, day 1 and 2 with 24 hrs dosing interval and measured for additional 4 days (reference value: 0%); type: functional; conditions: route subcutaneous
How it was run: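 Mice made neutropenic with ip cyclophosphamide (150 mg/kg day −4, 100 mg/kg day −1). MRSA grown in Mueller Hinton broth at 37 °C to mid-log, washed and diluted in BHI, then given ip at 2×10^7 cells. Compound in ethanol/PEG-400/saline (40/20/40) given sc once daily for 3 days. Vehicle-treated infected controls. Survival checked twice daily for 7 days.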

Staphylococcus aureus [6] = test: Antibacterial activity against methicillin-resistant Staphylococcus aureus BAA1762 infected in Swiss Webster thigh infection model assessed as remaining bacterial burden at 40 mg/kg, sc administered 1 hr post challenge (reference value: 9 log10 CFU); conditions: route subcutaneous
[7] = AUC (0 to infinity) in Swiss Webster mouse at 40 mg/kg, sc by LC/MS/MS analysis; type: ADME, organism-based; parameters: time infinity, dose 40 mg/kg, route subcutaneous; conditions: plasma; how it was run: as §1
[8] = Cmax in Swiss Webster mouse at 10 mg/kg, iv by LC/MS/MS analysis; type: ADME, organism-based; parameters: dose 10 mg/kg, route intravenous; conditions: in vivo; how it was run: as §1
[9] = Cmax in Swiss Webster mouse at 40 mg/kg, sc by LC/MS/MS analysis; type: ADME, organism-based; parameters: dose 40 mg/kg, route subcutaneous; conditions: in vivo; how it was run: as §1
[10] = Mean residence time in Swiss Webster mouse at 40 mg/kg, sc by LC/MS/MS analysis; type: ADME, organism-based; parameters: dose 40 mg/kg, route subcutaneous; conditions: in vivo; how it was run: as §1
[11] = Mean residence time in Swiss Webster mouse at 10 mg/kg, iv by LC/MS/MS analysis; type: ADME, organism-based; parameters: dose 10 mg/kg, route intravenous; conditions: in vivo; how it was run: as §1
[12] = Ratio of AUC for Swiss Webster mouse at 40 mg/kg, sc to MIC for methicillin-resistant Staphylococcus aureus BAA1762; conditions: route subcutaneous; how it was run: as §2
Mus musculus [13] = test: Apparent volume of distribution in Swiss Webster mouse at 10 mg/kg, iv by LC/MS/MS analysis; type: ADME, organism-based; parameters: dose 10 mg/kg, route intravenous; conditions: in vivo; how it was run: as §1
[14] = Half life in Swiss Webster mouse at 10 mg/kg, iv by LC/MS/MS analysis; type: ADME, organism-based; parameters: dose 10 mg/kg, route intravenous; conditions: in vivo; how it was run: as §1
[15] = Tmax in Swiss Webster mouse at 10 mg/kg, iv by LC/MS/MS analysis; type: ADME, organism-based; parameters: dose 10 mg/kg, route intravenous; conditions: in vivo; how it was run: as §1
Staphylococcus aureus [16] = test: Antibacterial activity against methicillin-resistant Staphylococcus aureus BAA1762 infected in Swiss Webster thigh infection model assessed as remaining bacterial burden at 100 mg/kg, sc administered 1 hr post challenge (reference value: 9 log10 CFU); conditions: route subcutaneous
[17] = Bioavailability in Swiss Webster mouse at 40 mg/kg, sc by LC/MS/MS analysis; type: ADME, organism-based; conditions: in vivo; how it was run: as §1
[18] = AUC (0 to infinity) in Swiss Webster mouse at 10 mg/kg, iv by LC/MS/MS analysis; type: ADME, organism-based; parameters: time infinity, dose 10 mg/kg, route intravenous; conditions: plasma; how it was run: as §1
[19] = Clearance at steady state in Swiss Webster mouse at 10 mg/kg, iv by LC/MS/MS analysis; type: ADME, organism-based; parameters: dose 10 mg/kg, route intravenous; conditions: in vivo; how it was run: as §1

Compound `CCCCCCc1ccc(Oc2ccccc2C#N)c(O)c1` has a Vdss (Mus musculus [1]) of 475.6 mL, a RatioAUC/MIC [2] of 1.28 and a half-life [3] of 6.17 h. The MIC (Staphylococcus aureus [4]) was 0.5 mg/L (≈ 1.69 µM), the survival at 100 mg/kg (Staphylococcus aureus [5]) was 50% and the “log10 CFU” value (Staphylococcus aureus [6]) was 7. For the same compound, the AUC(0-inf) [7] was 1.77 µg·h/mL, the Cmax [8] was 0.84 µg/mL and the Cmax [9] was 0.28 µg/mL. For the same compound, the MRT [10] was 6.47 h, the MRT [11] was 0.65 h and the RatioAUC/MIC [12] was 3.54. The Vz (Mus musculus [13]) was 704.1 mL, the half-life [14] was 1.01 h and the Tmax [15] was 4.8 min. The “log10 CFU” value (Staphylococcus aureus [16]) was 6, the bioavailability [17] was 69% and the AUC(0-inf) [18] was 0.64 µg·h/mL. For the same compound, the clearance [19] was 7.31 mL/min.
